According to ChEMBL document CHEMBL3091313, “Amino acids derived benzoxazepines: design, synthesis and antitumor activity” (Bioorg Med Chem Lett, 2013):

Tests used:
[1] = system: MDA-MB-231; assay: Antiproliferative activity against human MDA-MB-231 cells after 24 hrs by MTT assay; type: functional, cell-based; conditions: MDA-MB-231, 24 h
How it was run: (§1)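 MCF-7 (ER+ve) and MDA-MB-231 (ER-ve) breast cancer cells were exposed to compound or vehicle. Viability was read by MTT and expressed as % cell death versus vehicle, with 4-hydroxytamoxifen as positive control. IC50 came from three independent experiments, each in triplicate.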

[2] = system: MCF7; assay: Antiproliferative activity against human MCF7 cells after 24 hrs by MTT assay; type: functional, cell-based; conditions: MCF7, 24 h; how it was run: as §1
[3] = system: MDA-MB-231; assay: Antiproliferative activity against human MDA-MB-231 cells after 72 hrs by MTT assay; type: functional, cell-based; conditions: MDA-MB-231, 72 h; how it was run: as §1
[4] = system: MDA-MB-231; assay: Antiproliferative activity against human MDA-MB-231 cells after 48 hrs by MTT assay; type: functional, cell-based; conditions: MDA-MB-231, 48 h; how it was run: as §1
[5] = system: MCF7; assay: Antiproliferative activity against human MCF7 cells after 72 hrs by MTT assay; type: functional, cell-based; conditions: MCF7, 72 h; how it was run: as §1
[6] = system: MCF7; assay: Antiproliferative activity against human MCF7 cells after 48 hrs by MTT assay; type: functional, cell-based; conditions: MCF7, 48 h; how it was run: as §1
[7] = Safety index, ratio of IC50 for HEK293 cells to IC50 for human MCF7 cells; type: toxicity, cell-based; conditions: HEK293 cells versus MCF7 cells, read-out: Ratio IC50
How it was run: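 Cell death was assessed by MTT assay after 72 h exposure. The ratio was calculated as the HEK-293 IC50 divided by the MCF-7 EC50.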

[8] = system: HEK293; assay: Cytotoxicity against HEK293 cells after 24 hrs by MTT assay; type: cell-based; conditions: Homo sapiens, HEK293, 72 h; in the assay text read “after 72 hrs” for “after 24 hrs”

Row | Compound | IC50 [1] | IC50 [2] | further results
1 | Cc1ccc(S(=O)(=O)N2Cc3ccccc3OC[C@@H]2Cc2ccc(OCCN3CCCCC3)cc2)cc1 | 10.2 µM | 9.62 µM | IC50 [3]: 4.2 µM; IC50 [4]: 5.12 µM; IC50 [5]: 3.23 µM; IC50 [6]: 4.31 µM
2 | CCC(=C(c1ccc(O)cc1)c1ccc(OCCN(C)C)cc1)c1ccccc1 | 10.4 µM | 7.2 µM | –
3 | COc1cccc2c1OC[C@H](Cc1ccc(OCCN3CCCC3)cc1)N(S(=O)(=O)c1ccc(C)cc1)C2 | > 20 µM | > 20 µM | –
4 | COc1cccc2c1OC[C@H](Cc1ccc(OCCN3CCCCCC3)cc1)N(S(=O)(=O)c1ccc(C)cc1)C2 | > 20 µM | > 20 µM | –
5 | COc1cccc2c1OC[C@H](Cc1ccc(OCCN3CCOCC3)cc1)N(S(=O)(=O)c1ccc(C)cc1)C2 | > 20 µM | > 20 µM | –
6 | COc1ccc2c(c1)OC[C@H](Cc1ccc(O)cc1)N(S(=O)(=O)c1ccc(C)cc1)C2 | > 20 µM | > 20 µM | –
7 | COc1ccc(C[C@H]2COc3ccccc3CN2)cc1 | > 20 µM | > 20 µM | –
8 | COc1ccc2c(c1)CN(S(=O)(=O)c1ccc(C)cc1)[C@@H](CC(C)C)CO2 | > 20 µM | > 20 µM | –
9 | Cc1ccc(S(=O)(=O)N2Cc3ccccc3OCC2Cc2ccc(O)cc2)cc1 (stereo not drawn) | – | – | selectivity ratio [7]: 3; IC50 [5]: 10 µM; IC50 [8]: 30 µM
10 | COc1ccc2c(c1)CN(S(=O)(=O)c1ccc(C)cc1)[C@@H](Cc1c[nH]c3ccccc13)CO2 | > 20 µM | > 20 µM | –

Continued, in another order:

Row | IC50 [1] | IC50 [2] | Compound | further results
11 | 15.7 µM | 12.5 µM | COc1ccc(C[C@H]2COc3ccccc3CN2Cc2ccc(OCCN3CCCC3)cc2)cc1 | –
12 | 18.6 µM | 14.5 µM | CCN(CC)CCOc1ccc(CN2Cc3ccccc3OC[C@@H]2Cc2ccc(OC)cc2)cc1 | –
13 | > 20 µM | > 20 µM | COc1ccc(C[C@H]2COc3ccccc3CN2Cc2ccc(OCCN3CCCCCC3)cc2)cc1 | –
14 | > 20 µM | > 20 µM | COc1ccc(C[C@H]2COc3ccccc3CN2Cc2ccc(OCCN(C)C)cc2)cc1 | –
15 | > 20 µM | > 20 µM | COc1ccc(C[C@H]2COc3ccccc3CN2Cc2ccc(OCCN3CCCCC3)cc2)cc1 | –
16 | > 20 µM | > 20 µM | COc1cccc2c1OC[C@H](Cc1ccc(OCCN(C)C)cc1)N(S(=O)(=O)c1ccc(C)cc1)C2 | –
17 | > 20 µM | > 20 µM | COc1ccc(C[C@H]2COc3ccccc3CN2C(=O)OC(C)(C)C)cc1 | –
18 | > 20 µM | > 20 µM | CCN(CC)CCOc1ccc(C[C@H]2COc3c(cccc3OC)CN2S(=O)(=O)c2ccc(C)cc2)cc1 | –
19 | 13.2 µM | 10.3 µM | COc1ccc(C[C@H]2COc3ccccc3CN2Cc2ccc(O)cc2)cc1 | –
